From ChEMBL document CHEMBL4382206, “Inhibition of adherence of the yeast Candida albicans to buccal epithelial cells by synthetic aromatic glycoconjugates” (Eur J Med Chem, 2018)
The source made the active and inactive calls. The rule behind the calls is not given here.

Legend:
Candida albicans [1] = assay: Antimicrobial activity against Candida albicans assessed as inhibition of fungal adherence to BEC by measuring change in adhesion at 10 mg/ml treated with fungus for 90 mins followed by compound washout and cell line addition by crystal violet staining based microscopic analysis relative to control; assay type: functional; design: scale not given: the % may be the effect or the level left
Outline: (§1)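 Stationary-phase C. albicans, grown overnight in YEPD at 30°C and 200 rpm, was washed and suspended in PBS at 1 x 10^8/mL. Yeast was preincubated 90 min with compound, washed twice, and mixed 50:1 with donor buccal cells (5 x 10^5/ml) at 30°C, 200 rpm, for 90 min. Samples were filtered through 30 µm pores, stained with crystal violet, and yeast counted on 200 BECs; n=3, mean ± SEM.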

Candida albicans [2] = assay: Growth inhibition of Candida albicans at 0.02 to 10 mg/ml; assay type: organism-based
Candida albicans [3] = assay: Antimicrobial activity against Candida albicans assessed as inhibition of fungal adherence to BEC at 0.1 mg/ml incubated with fungal/BEC mixture for 90 mins by crystal violet staining based microscopic analysis relative to untreated control; assay type: functional; settings: 1.5 h
Candida albicans [4] = assay: Antimicrobial activity against Candida albicans assessed as inhibition of fungal adherence to BEC at 0.1 mg/ml incubated with fungal/BEC mixture for 90 mins by crystal violet staining based microscopic analysis relative to PBS treated control; assay type: functional; settings: 1.5 h
Candida albicans [5] = assay: Antimicrobial activity against Candida albicans assessed as inhibition of fungal adherence to BEC at 0.1 mg/ml treated with fungus for 90 mins followed by compound washout and cell line addition by crystal violet staining based microscopic analysis; assay type: functional, organism-based; outline: as §1
Candida albicans [6] = assay: Antimicrobial activity against Candida albicans assessed as inhibition of fungal adherence to BEC by measuring adhesion at 0.1 mg/ml after 90 mins by crystal violet staining based microscopic analysis relative to control; assay type: functional; settings: 1.5 h
Outline: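 Competition format: yeast (1 x 10^8/mL PBS) and exfoliated human buccal cells (50:1 ratio) were co-incubated with compound for 90 min at 30°C, 200 rpm. BECs were trapped on a 30 µm polycarbonate membrane, washed twice with PBS, heat-fixed and crystal violet-stained. Adherent yeast were counted microscopically on 200 random BECs; three independent occasions, mean ± SEM.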

[7] = Drug uptake in Candida albicans cell membrane by confocal microscopic analysis; assay type: ADME, cell-based
Outline: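 For confocal imaging, C. albicans cells were co-incubated with the fluorescein-labelled galactoside, with untreated cells and FITC-treated cells as controls. Excitation was at 488 nm and emission was collected at 500–600 nm.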

What does the source list for `O=C(NCc1cn(CCO[C@@H]2O[C@H](CO)[C@H](O)[C@H](O)[C@H]2O)nn1)c1cc(C(=O)NCc2cn(CCO[C@@H]3O[C@H](CO)[C@H](O)[C@H](O)[C@H]3O)nn2)cc(C(=O)NCc2cn(CCO[C@@H]3O[C@H](CO)[C@H](O)[C@H](O)[C@H]3O)nn2)c1`?
Activity (Candida albicans [1]): -42%; growth inhibition (GI) (Candida albicans [2]): Non-Toxic

For `O=C(NCc1cn([C@@H]2O[C@H](CO)[C@H](O)[C@H](O)[C@H]2O)nn1)c1cc(C(=O)NCc2cn([C@@H]3O[C@H](CO)[C@H](O)[C@H](O)[C@H]3O)nn2)cc(C(=O)NCc2cn([C@@H]3O[C@H](CO)[C@H](O)[C@H](O)[C@H]3O)nn2)c1`, which Activity (Candida albicans [1]) is on record?
The Activity was -45%.

What about the “growth inhibition (GI)” value (Candida albicans [2]) of the same compound?
The value was “Non-Toxic”.

What does the source list for `C[C@@H]1O[C@H](n2cc(CNC(=O)c3cc(C(=O)NCc4cn([C@H]5O[C@@H](C)[C@@H](O)[C@@H](O)[C@@H]5O)nn4)cc(C(=O)NCc4cn([C@H]5O[C@@H](C)[C@@H](O)[C@@H](O)[C@@H]5O)nn4)c3)nn2)[C@@H](O)[C@H](O)[C@@H]1O`?
Activity (Candida albicans [1]): -30%; growth inhibition (GI) (Candida albicans [2]): Non-Toxic

For `CCC(=O)Nc1cc(C(=O)NCc2cn([C@H]3O[C@@H](C)[C@@H](O)[C@@H](O)[C@@H]3O)nn2)cc(C(=O)NCc2cn([C@H]3O[C@@H](C)[C@@H](O)[C@@H](O)[C@@H]3O)nn2)c1`, which Activity (Candida albicans [1]) is on record?
The Activity was -8%.

What about the “growth inhibition (GI)” value (Candida albicans [2]) of the same compound?
The value was “Non-Toxic”.

Which Activity (Candida albicans [1]) does the source give for `CCC(=O)Nc1cccc(C(=O)NCc2cn([C@H]3O[C@@H](C)[C@@H](O)[C@@H](O)[C@@H]3O)nn2)c1` here?
The Activity was -2%.

With `CC[C@H](C)C[C@H](C)CCCCCCCCC(=O)N[C@H]1C[C@@H](O)[C@@H](NCCN)NC(=O)[C@@H]2[C@@H](O)CCN2C(=O)[C@H]([C@H](O)CCN)NC(=O)[C@H]([C@H](O)[C@@H](O)c2ccc(O)cc2)NC(=O)[C@@H]2C[C@@H](O)CN2C(=O)[C@H]([C@@H](C)O)NC1=O` [CASPOFUNGIN] as the compound, how does the “growth inhibition (GI)” value (Candida albicans [2]) read?
Its value is “Non-Toxic”.

Which Activity (Candida albicans [1]) does the source give for `CCC(=O)Nc1cc(C(=O)NCc2cn([C@@H]3O[C@H](CO)[C@H](O[C@@H]4O[C@H](CO)[C@H](O)[C@H](O)[C@H]4O)[C@H](O)[C@H]3O)nn2)cc(C(=O)NCc2cn([C@@H]3O[C@H](CO)[C@H](O[C@@H]4O[C@H](CO)[C@H](O)[C@H](O)[C@H]4O)[C@H](O)[C@H]3O)nn2)c1` here?
Its Activity is 6.5%.

Which Activity (Candida albicans [1]) does the source give for `CCC(=O)Nc1cc(C(=O)N[C@@H]2O[C@H](CO)[C@H](O)[C@H](O)[C@H]2O)cc(C(=O)N[C@@H]2O[C@H](CO)[C@H](O)[C@H](O)[C@H]2O)c1` here?
The Activity was -26%.

With `CCC(=O)Nc1cc(C(=O)NCc2cn([C@H]3O[C@H](CO)[C@@H](O)[C@H](O)[C@@H]3O)nn2)cc(C(=O)NCc2cn([C@H]3O[C@H](CO)[C@@H](O)[C@H](O)[C@@H]3O)nn2)c1` as the compound, how does the Activity (Candida albicans [1]) read?
The Activity was 3%.

With `CCC(=O)Nc1cc(C(=O)NCc2cn([C@@H]3O[C@H](CO)[C@H](O)[C@H](O)[C@H]3O)nn2)cc(C(=O)NCc2cn([C@@H]3O[C@H](CO)[C@@H](O)[C@H](O)[C@@H]3O)nn2)c1` as the compound, how does the Activity (Candida albicans [1]) read?
Its Activity is -24%.

For `CCC(=O)Nc1cccc(C(=O)NCc2cn(CCO[C@@H]3O[C@H](CO)[C@H](O)[C@H](O)[C@H]3O)nn2)c1`, which Activity (Candida albicans [1]) is on record?
Its Activity is -7.5%.

Which results are given for `CCC(=O)Nc1cc(C(=O)NCc2cn(CCO[C@@H]3O[C@H](CO)[C@H](O)[C@H](O)[C@H]3O)nn2)cc(C(=O)NCc2cn(CCO[C@@H]3O[C@H](CO)[C@H](O)[C@H](O)[C@H]3O)nn2)c1`?
Activity (Candida albicans [1]): -35%; growth inhibition (GI) (Candida albicans [2]): Non-Toxic

Which inhibition at 100 µg/mL (Candida albicans [3]) does the source give for `CCC(=O)Nc1cc(C(=O)NCc2cn([C@@H]3O[C@H](CO)[C@H](O)[C@H](O)[C@H]3O)nn2)cc(C(=O)NCc2cn([C@@H]3O[C@H](CO)[C@H](O)[C@H](O)[C@H]3O)nn2)c1` here?
Its inhibition at 100 µg/mL is 56%.

And the inhibition at 100 µg/mL (Candida albicans [4])?
The inhibition at 100 µg/mL was 31%.

What about the inhibition (Candida albicans [5]) of the same compound?
Its inhibition is “Active”.

What about the Activity (Candida albicans [1]) of the same compound?
Its Activity is -80%.

What about the “growth inhibition (GI)” value (Candida albicans [2]) of the same compound?
Its value is “Non-Toxic”.

And the inhibition at 100 µg/mL (Candida albicans [6])?
Its inhibition at 100 µg/mL is 65%.

For `O=C(NCc1cn([C@@H]2O[C@H](CO)[C@H](O)[C@H](O)[C@H]2O)nn1)c1cc(NC(=S)Nc2ccc3c(c2)C(=O)OC32c3ccc(O)cc3Oc3cc(O)ccc32)cc(C(=O)NCc2cn([C@@H]3O[C@H](CO)[C@H](O)[C@H](O)[C@H]3O)nn2)c1`, which Drug uptake [7] is on record?
The Drug uptake was “Active”.

Which Activity (Candida albicans [1]) does the source give for `CCC(=O)Nc1cc(C(=O)NCc2cn([C@H]3O[C@H](CO)[C@@H](O)[C@H](O)[C@H]3NC(C)=O)nn2)cc(C(=O)NCc2cn([C@H]3O[C@H](CO)[C@@H](O)[C@H](O)[C@H]3NC(C)=O)nn2)c1` here?
The Activity was -45%.

With `CCC(=O)Nc1cccc(C(=O)NCc2cn([C@@H]3O[C@H](CO)[C@H](O)[C@H](O)[C@H]3O)nn2)c1` as the compound, how does the Activity (Candida albicans [1]) read?
Its Activity is -14.5%.
